“And” between values parts separate entries of the source, which are not always exact repeats. Equal entries are not always repeated. Where two headings read alike, the source gives them in different places.
How the values were obtained:
[1] = target: T1, PRMDR (multi-drug-resistant HIV-1 PR) (Human immunodeficiency virus type 1 group M subtype B, UniProt P04585, A559V/I542V/I581L/K533R/L498I/L551P/L578M/V570T); type: biochemical; conditions: for relative potency at inducing monomer formation: dose–response data, results not shown
[2] = target: T1, PRMDR (multi-drug-resistant HIV-1 PR); test: Co-elution of inhibitors with PRMDR on size-exclusion chromatography; type: binding; conditions: for co-elution with PRMDR: MS detection
How it was run: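 PR_MDR was diluted to 0.25–2 μM subunit concentration in 150 mM ammonium acetate (pH 5.4) with 0.1 mg·ml⁻¹ BSA (final). The active-site inhibitor came from a 1 mM stock in 100% DMSO. Samples were incubated at 37 °C, and 8 μl was injected onto a BioSep SEC3000 column run isocratically at 0.35 ml·min⁻¹ in the same buffer. Detection was by fluorescence and by MS in SIM mode on chosen molecular ions.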

[3] = test system: PRWT (wild-type HIV-1 PR); test: Co-elution of active-site inhibitors with PRWT on size-exclusion chromatography; type: binding; conditions: results not shown
[4] = test system: monomeric and dimeric forms of PR; conditions: 13C-labelled tryptophan residues of PR; ref [21]; cited from earlier work
[5] = test system: PRWT; conditions: 5 min pre-incubation with ≤25 nM PRWT; ref [16]; cited from earlier work
[6] = target: T1, PRMDR (multi-drug-resistant HIV-1 PR); type: biochemical; conditions: 25 μM P27; PRMDR 1 μM; 16 h at 37 °C; excitation 280 nm
How it was run: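 PR_MDR (1 μM final) was incubated 16 h at 37 °C with 25 μM peptide dimerization inhibitor in 150 mM ammonium acetate containing 100 μg·ml⁻¹ BSA. An 8 μl sample was run by SEC in running buffer at pH 5.4, 0.35 ml·min⁻¹ isocratic. Fluorescence was read at 280 nm excitation and 350 nm emission, with emission spectra from 325–375 nm taken at each peak apex against reference spectra at 10.2 and 12 min. MS used SIM at m/z 1086 (10⁺).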

[7] = target: T1, PRMDR (multi-drug-resistant HIV-1 PR); conditions: ref [20]; cited from earlier work
[8] = target: T1, PRMDR (multi-drug-resistant HIV-1 PR); test: PR activity with fluorescent PR substrate after peptide treatment; type: biochemical; conditions: 16 h at 37 °C, PRMDR 1 μM; for PR activity: untreated 2.6
[9] = test system: PR dimerization within infected cells; conditions: fluorescence resonance energy transfer assay; ref [32]; cited from earlier work
[10] = test system: HIV-1 PR (autoproteolysis); test: PR stability and autoproteolysis; type: biochemical; conditions: for autoproteolysis (SDS/PAGE): 20 h at 40 μM, 20 °C; for autoproteolysis (RP-HPLC–MS): after incubation in 150 mM ammonium acetate pH 5.4, results not shown
How it was run: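 Wild-type and multi-drug-resistant HIV-1 PR incubated 16–24 h in ammonium acetate buffer, with or without 1 mM TCEP. Activity read with a fluorescent PR substrate, mean ± S.D. Cleavage checked on Coomassie-stained 10 % Bis/Tris SDS/PAGE. Alternatively, 37 °C samples were quenched with solid guanidine hydrochloride (6 M final) for RP-HPLC, gradient to 95 % solvent B, monitored at 205/276 nm and by electrospray MS.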

[11] = test system: HIV-1 PR dimerization; test: Size-exclusion chromatography elution of HIV-1 PRs; type: biochemical; conditions: 1 μM (PRT26A 2 μM); 37 °C 60 min
[12] = test system: PRMDR dimer; type: binding, HIV-1; conditions: 16 h at 37 °C; for Kd: 150 mM ammonium acetate pH 5.4
[13] = target: PRT26A; conditions: read-out: dissociation constant (Kd); ref [30]; cited from earlier work
[14] = test system: HIV-2 PR dimerization; test: Size-exclusion chromatography elution of oxidized HIV-2 PR; type: biochemical; conditions: after hydrogen peroxide treatment; results not shown
[15] = 25 μM P27, PRMDR 1 μM, 16 h at 37 °C, MS
[16] = 20 h at 37 °C, 150 mM ammonium acetate pH 5.4, 2 μM PR, n = 3
[17] = PRMDR 0.25–2 μM, approximate, MS

Molecule: Cc1ccccc1CNC(=O)[C@H]1N(C(=O)[C@@H](O)[C@H](Cc2ccccc2)NC(=O)c2cccc(O)c2C)CSC1(C)C [JE-2147]
- effect on PRMDR elution ([1]; 1 μM JE-2147, PRMDR 0.25–2 μM, 16 h at 37 °C): PRMDR eluted as the earlier form (dimer)
- correlation coefficient, JE-2147 area vs PRMDR area by MS ([2]; MS, PRMDR dose–response): 0.997
- elution time of inhibitor co-eluting with PRMDR ([2]; molecular ion of inhibitor by MS, PRMDR also 10.8 min): 10.8 min

Molecule: CSC[C@H](NC(=O)COc1cccc2cnccc12)C(=O)N[C@@H](Cc1ccccc1)[C@H](O)C(=O)N1CSC[C@H]1C(=O)NC(C)(C)C [KNI-272]
- co-elution with PRWT [3]: co-elute with PRWT
- co-elution with PRMDR [2]: did not elute with PRMDR

Molecule: CC(C)c1nc(CN(C)C(=O)N[C@H](C(=O)N[C@@H](Cc2ccccc2)C[C@H](O)[C@H](Cc2ccccc2)NC(=O)OCc2cncs2)C(C)C)cs1 [ritonavir]
- co-elution with PRWT [3]: co-elute with PRWT
- co-elution with PRMDR [2]: did not elute with PRMDR

Molecule: CC(C)(C)NC(=O)[C@@H]1C[C@@H]2CCCC[C@@H]2CN1C[C@@H](O)[C@H](Cc1ccccc1)NC(=O)[C@H](CC(N)=O)NC(=O)c1ccc2ccccc2n1 [saquinavir]
- co-elution with PRWT [3]: co-elute with PRWT
- co-elution with PRMDR [2]: did not elute with PRMDR

Molecule: Ac-CTLNF [acetylated-CTLNF]
- relative potency at inducing monomer formation [1]: P27 > CTLNF > Ac-CTLNF > Ac-TLNF

Molecule: Ac-SEYL-OH
- interaction with PR by NMR [4]: interaction of a peptide dimerization inhibitor (Ac-SEYL-OH) with both monomeric and dimeric forms of PR

Molecule: Ac-TLNF [acetylated-TLNF, reference compound]
- relative potency at inducing monomer formation [1]: P27 > CTLNF > Ac-CTLNF > Ac-TLNF

Molecule: CTLNF [reference compound]
- IC50 [5]: 150 µM
- relative potency at inducing monomer formation [1]: P27 > CTLNF > Ac-CTLNF > Ac-TLNF

Molecule: PQITLRKKRRQRRRPPQVSFNFCTLNF [P27]
- PRMDR elution time, dimer peak [1, 15]: 10.8 min
- PRMDR elution time, monomer peak [1, 15]: 11.3 min
- monomer induced ([1]; 25 μM P27, PRMDR at 0.5 μM): 80%
- monomer induced ([1]; 25 μM P27, PRMDR at 1 μM): approx. 40%
- time to clear evidence of monomer formation ([1]; 50 μM P27): ≤ 4 h
- time to maximum effect / plateau of monomer formation ([1]; 50 μM P27, PR 1 μM): 10 to 12 h
- time of peak absolute amount of detectable monomer ([1]; 50 μM P27, steadily decreased thereafter): 6 to 8 h
- PRMDR peak elution time ([1]; 50 μM peptide, PRMDR 1 μM, 16 h at 37 °C, MS m/z 1086): 11.3 min
- total PRMDR not recovered after treatment as compared to untreated ([1]; P27, PRMDR 1 μM, 16 h): approx. 20%
- relative potency at inducing monomer formation [1]: P27 > CTLNF > Ac-CTLNF > Ac-TLNF
- emission maximum λmax, dimer [6]: 346 nm
- emission maximum λmax, monomer [6]: 352 nm
- inhibition of PRMDR activity [7]: inhibit PRMDR activity
- PR activity ([8]; 25 μM P27): 1.85 RFU min^−1 · μg^−1
- decrease in PRMDR enzyme activity ([8]; 50 μM P27): 99%
- PR activity ([8]; 50 μM P27): 0.0 RFU min^−1 · μg^−1
- block of PR dimerization within infected cells [9]: block PR dimerization within infected cells

Molecule: PRMDR: multi-drug-resistant HIV-1 PR with L10I, K45R, I54V, L63P, A71V, V82T, L90M and I93L
- autoproteolysis (SDS/PAGE) ([10]; 150 mM ammonium acetate pH 5.4): remained intact
- PR activity after incubation [10, 16]: remained unaffected
- autoproteolysis (RP-HPLC–MS) [10]: remained intact
- elution time by MS [11]: 10.8 min
- elution time, earlier-eluting (dimer) PRMDR peak [12, 17]: ~10.8 min
- elution time, later-eluting (monomer) PRMDR peak [12, 17]: ~11.3 min
- Kd ([12]; read-out: apparent Kd for dimer dissociation, as dimeric concentration, dimeric concentration): ~0.25 µM
- Kd ([12]; read-out: apparent Kd for dimer dissociation, monomeric concentration): ~0.5 µM

Molecule: PRT26A: autoproteolysis-resistant and monomeric HIV-1 PR
- elution time by MS [11]: 11.2 min and 11.0 min
- Kd [13]: > 1000 µM

Molecule: PRWT: wild-type HIV-1 PR
- autoproteolysis (SDS/PAGE) ([10]; 150 mM ammonium acetate pH 5.4): extensive autoproteolysis
- PR activity lost [10, 16]: more than 95%
- autoproteolysis (RP-HPLC–MS) [10]: substantial autoproteolysis
- autoproteolysis ([10]; within 4 h of incubation): approx. 40%

B1: PRHIV-2-OX: oxidized HIV-2 PR (protein, UniProt P04584 514-612, looked up)
Protease: PQFSLWKRPVVTAYIEGQPVEVLLDTGADDSIVAGIELGNNYSPKIVGGIGGFINTKEYKNVEIEVLNKKVRATIMTGDTPINIFGRNILTALGMSLNL
modifications: Protease oxidized
- elution of oxidized HIV-2 PR [14]: consistent with a monomeric form of the PR
